SR-BI DiI-HDL act: activators of SR-BI mediated DiI-HDL uptake, primary screen, ldlA[mSR-BI] CHO cells, DiI fluorescence; 3 h; 100 = double the neutral-control signal; activation, % at 12.5 µM; hit rate 0.096% among 320,000;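 active means mean replicate activation of at least 60% and every replicate at or above 60%; inconclusive means mean or all-replicate condition met, but not both; inactive means mean below 60% and not all replicates reaching 60%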;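 further: 0% = median plate neutral-control signal and 100% = twice that signal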
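Test system: SR-BI-overexpressing, LDLR-lacking CHO cells. Measured by: DiI fluorescence, bottom read. Medium: Ham's F12 with 0.5% BSA, HEPES 25 mM, pH 7.4. Timing: 3 h uptake period with compound, 37 °C.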
Ecoli rRNA inh: reduced GFP signal of wild-type E. coli, primary screen, bacterial rRNA inhibitor project, GFP/RFP fluorescence, OD600, single point. GFP signal change (wild-type ribosome), % (concentration not given with the values). hit rate 1.6% among 350,000. E. coli WT GFP vs humanized-ribosome RFP mutants, 24 h; hits give low values; DMSO median 0, no signal -100;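 active means significant combined selectivity score with lowered wild-type GFP, culture density cut under 30%, mutant RFP and density less affected; inactive means any of these conditions unmet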
PvdQ acylase: P. aeruginosa PvdQ acylase inhibitors, primary screen, biochemical, fluorescence, plate reader and imaging, single point; purified PvdQ acylase; hit rate 0.063% among 340,000; AID 488965, 2010; PvdQ acylase [Pseudomonas aeruginosa LESB58]; inhibition, % at 10 µM; in the data active means inhibition above about 30%, passing the limit was not always enough; inconclusive means no clear call, values can overlap the other calls;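 further: 0% = vehicle neutral wells and 100% = reference inhibitor wells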
SR-BI HDL uptake: inhibitors of SR-BI mediated HDL lipid uptake, primary screen, ldlA[mSR-BI] cells, fluorescence, single point; Scavenger receptor class B member 1 (Mus musculus), Q61009; ldlA[mSR-BI] CHO cells, DiI-HDL uptake fluorescence, 3 h; inhibition, % at 12.5 µM; hit rate 0.96% among 320,000;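 active means mean replicate inhibition of at least 70% and a set share of replicates each scoring 70 or more; inconclusive means meets just one of the two criteria; inactive means fails both criteria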;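 further: 0% = median of neutral control wells and 100% = median of positive control wells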
XiGFP reactiv: activators of inactive X chromosome reactivation, primary screen, imaging, XiGFP fibroblasts, GFP high-content imaging, set 2; XiGFP mouse fibroblasts, % GFP-positive cells imaging, 3 d; cells co-treated with 5-aza-dC sensitizer; scaled so ellipticine positive control = 100%; activation, % at 7.58 µM; hit rate 0.055% among 360,000; AID 743238, 2013;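 active means mean normalized replicate activation at least 10% and every replicate at or above 10%; inconclusive means only one of the two criteria met; inactive means mean below 10% and not all replicates reach 10%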;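 further: 0% = median of on-plate neutral control wells and 100% = ellipticine 6 µM median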
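System: XiGFP fibroblasts, SV40-immortalized. Medium: DMEM plus 5-aza-dC sensitizer. Doses: single point. Timing: 3 d treatment, 15 min room-temperature fixation. Control set: ellipticine 6 µM.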
dFosB act: activators of delta FosB homodimer, primary screen, biochemical, fluorescence polarization, TAMRA-CDK5 oligo, single point. Protein FosB (Mus musculus), P13346. purified delta FosB; percent of positive-control signal above neutral wells. hit rate 0.99% among 340,000. activation, % at 25 µM. AID 493131, 2011;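 active means mean activation above about 17%, with every replicate also reaching it, limit read from the data, passing the limit was not always enough; inconclusive means only one of the two conditions met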
Target sequence (P13346 whole entry, looked up): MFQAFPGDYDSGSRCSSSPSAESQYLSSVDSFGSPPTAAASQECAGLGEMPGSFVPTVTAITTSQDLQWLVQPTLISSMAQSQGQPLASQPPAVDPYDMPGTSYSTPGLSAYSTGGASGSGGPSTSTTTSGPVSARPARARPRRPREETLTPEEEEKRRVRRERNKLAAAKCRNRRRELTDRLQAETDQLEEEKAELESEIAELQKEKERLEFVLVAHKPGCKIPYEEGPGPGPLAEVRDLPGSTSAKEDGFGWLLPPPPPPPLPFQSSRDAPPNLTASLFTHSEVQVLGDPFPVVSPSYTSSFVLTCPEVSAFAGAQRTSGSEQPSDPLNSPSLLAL
Numbers without * were called inactive. Sampled rows, rich in hits. Any-hit rate of the full collection: about 2.6%.

How did Cc1ccc(-c2cc(Cc3cccs3)c(=O)[nH]n2)cc1 do in these assays?
SR-BI DiI-HDL act: -33; Ecoli rRNA inh: 0; PvdQ acylase: -1; SR-BI HDL uptake: 33; XiGFP reactiv: 0; dFosB act: -8

How did Cc1nc(NC(=O)/C=C/c2ccco2)sc1C do in these assays?
SR-BI DiI-HDL act: -8; Ecoli rRNA inh: 12; PvdQ acylase: 18; SR-BI HDL uptake: 8; XiGFP reactiv: 0; dFosB act: 1

Results for CCOC(=O)c1c(C)[nH]c(C(=O)OCC(=O)Nc2sccc2C(N)=O)c1C ?
SR-BI DiI-HDL act: -43; Ecoli rRNA inh: -5; PvdQ acylase: -13; SR-BI HDL uptake: 43; XiGFP reactiv: 1; dFosB act: 22*

What do the screens show for `COc1ccc(S(=O)(=O)NC2(C(F)(F)F)NC(=O)N(CCc3ccccc3)C2=O)cc1` (configuration not stated)?
Ecoli rRNA inh: -1; PvdQ acylase: -8; XiGFP reactiv: 0; dFosB act: 1

Results for COc1cccc(-n2nnnc2SCC(=O)NCc2ccc3c(c2)OCO3)c1 ?
SR-BI DiI-HDL act: 0; Ecoli rRNA inh: -21*; PvdQ acylase: -8; SR-BI HDL uptake: 0; dFosB act: -9

How did COc1cc(C(=O)Nc2nc(-c3cccs3)cs2)cc(OC)c1OC do in these assays?
SR-BI DiI-HDL act: -59; Ecoli rRNA inh: -30*; PvdQ acylase: -9; SR-BI HDL uptake: 59; dFosB act: 8

Results for COc1cc(C2Nc3cccc4cccc(c34)N2)ccc1OC(C)=O ?
SR-BI DiI-HDL act: -14; PvdQ acylase: -5; SR-BI HDL uptake: 14; dFosB act: -7

What do the screens show for `O=S(=O)(NCc1cc(-c2ccccc2)no1)c1ccccc1`?
SR-BI DiI-HDL act: 0; Ecoli rRNA inh: -23*; PvdQ acylase: -3; SR-BI HDL uptake: 0; XiGFP reactiv: 0; dFosB act: 1

What do the screens show for `COc1cc(/C=C2\SC(N)=NC2=O)ccc1OCC(=O)Nc1ccc(C)cc1`?
SR-BI DiI-HDL act: 7; PvdQ acylase: -7; SR-BI HDL uptake: -7; XiGFP reactiv: 0; dFosB act: 79*

How did CCN1C(=C(C#N)C#N)C=Cc2cc(C)ccc21 do in these assays?
SR-BI DiI-HDL act: -21; Ecoli rRNA inh: 34; PvdQ acylase: -17; SR-BI HDL uptake: 21; XiGFP reactiv: 0; dFosB act: 0

What do the screens show for `CC(C)c1c(C(=O)N/N=C/c2ccc3c(c2)OCO3)nnn1-c1nonc1N`?
SR-BI DiI-HDL act: -51; Ecoli rRNA inh: -3; PvdQ acylase: -8; SR-BI HDL uptake: 51; XiGFP reactiv: 0; dFosB act: 4

Results for COc1ccccc1NC(=O)Cn1nnc(C(=O)NCc2ccc3c(c2)OCO3)c1N ?
SR-BI DiI-HDL act: -3; Ecoli rRNA inh: 3; PvdQ acylase: -6; SR-BI HDL uptake: 3; XiGFP reactiv: 1; dFosB act: inconclusive

Results for O=C(CSc1ccncc1)Nc1ccc(S(=O)(=O)Nc2nccs2)cc1 ?
Ecoli rRNA inh: 5; PvdQ acylase: 9; XiGFP reactiv: 0; dFosB act: 0

Results for COc1ccc(-n2nc3c(N4CCC(C(=O)NCCc5ccco5)CC4)nnc(C)c3c2C)cc1 ?
SR-BI DiI-HDL act: -38; Ecoli rRNA inh: -4; PvdQ acylase: 5; SR-BI HDL uptake: 38; XiGFP reactiv: 0; dFosB act: -6

How did Cn1cccc1-c1cc(C(=O)N/N=C/c2ccc([N+](=O)[O-])cc2)[nH]n1 do in these assays?
SR-BI DiI-HDL act: -14; Ecoli rRNA inh: 1; PvdQ acylase: 1; SR-BI HDL uptake: 14; XiGFP reactiv: 0; dFosB act: 0

How did N#C/C(=C/c1ccco1)c1nc2ccccc2s1 do in these assays?
SR-BI DiI-HDL act: 18; PvdQ acylase: 41*; SR-BI HDL uptake: -18; XiGFP reactiv: 0; dFosB act: -1

What do the screens show for `COc1ccc(N(CC(=O)Nc2ccc(F)c(F)c2)S(=O)(=O)c2c(C)n[nH]c2C)cc1`?
SR-BI DiI-HDL act: -5; Ecoli rRNA inh: -26*; PvdQ acylase: -8; SR-BI HDL uptake: 5; XiGFP reactiv: 0; dFosB act: -6

What do the screens show for `Cc1ccc(Nc2nc(NCCO)c3ccccc3n2)cc1C`?
SR-BI DiI-HDL act: 0; Ecoli rRNA inh: 3; PvdQ acylase: -8; SR-BI HDL uptake: 0; XiGFP reactiv: 0; dFosB act: 32*

What do the screens show for `CC1CCCN(c2nc(N(C)c3ccccc3)nc(N)c2[N+](=O)[O-])C1` (configuration not stated)?
SR-BI DiI-HDL act: -71; Ecoli rRNA inh: -17*; PvdQ acylase: -10; SR-BI HDL uptake: inconclusive; XiGFP reactiv: 0; dFosB act: -13

Results for COc1ccc(NC(=O)c2sc3ncn(CC(=O)N4CCN(c5ccccn5)CC4)c(=O)c3c2C)c(OC)c1 ?
SR-BI DiI-HDL act: -36; Ecoli rRNA inh: 15; PvdQ acylase: -10; SR-BI HDL uptake: 36; XiGFP reactiv: 0; dFosB act: 11

How did CCC1CCCCN1C(=O)c1cc(COc2ccc3ncccc3c2)on1 (configuration not stated) do in these assays?
SR-BI DiI-HDL act: -11; Ecoli rRNA inh: -30*; PvdQ acylase: -7; SR-BI HDL uptake: 11; XiGFP reactiv: 0; dFosB act: -11

What do the screens show for `Cc1c(NC(C)C)c(=O)n(-c2ccccc2)n1C`?
SR-BI DiI-HDL act: 0; PvdQ acylase: -10; SR-BI HDL uptake: 0; XiGFP reactiv: 0; dFosB act: 4

What do the screens show for `CCOC1=C2[C@@H](CN(S(=O)(=O)c3ccccc3C)[C@H]2c2ccc(Cl)cc2)[C@H]2C(=O)N(c3ccccc3)C(=O)[C@H]2C1`?
Ecoli rRNA inh: 15; XiGFP reactiv: 0

What do the screens show for `C[C@@H]1CCCCO[C@@H](CN(C)C(=O)Nc2ccc3c(c2)OCO3)[C@@H](C)CN([C@H](C)CO)C(=O)c2cc(NC(=O)CCC(F)(F)F)ccc2O1`?
Ecoli rRNA inh: 3; XiGFP reactiv: 0

What do the screens show for `O=C(Nc1ccc(F)cc1)N1C[C@@H]2[C@H](c3ccccc31)[C@@H](CO)N2C(=O)c1ccccn1`?
Ecoli rRNA inh: 0; XiGFP reactiv: 0

How did Cc1cc(NC(=O)c2cc([N+](=O)[O-])cc([N+](=O)[O-])c2C)no1 do in these assays?
SR-BI DiI-HDL act: -10; Ecoli rRNA inh: 26; PvdQ acylase: 88*; SR-BI HDL uptake: 10; XiGFP reactiv: 0; dFosB act: -2

Assay outcomes from PubChem BioAssay.
